BindingDB's records for doi:10.1021/jm701271y (Wyeth Research, 2008)

What follows are compounds tested against Signal transducer and activator of transcription 3 (Homo sapiens, UniProt P40763) (assay: Inhibition of STAT3 Y705 phosphorylation in human U266 cells by Western blot analysis).
Summary of the method: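 Steady-state phosphorylation: exponentially growing U266 cells (1 × 10⁶ cells at 2 × 10⁵ cells/mL, RPMI1640 + 10% FBS) were treated with compound for 1 h. Cells were lysed in PhosphoSafe reagent with protease inhibitors. Western blot used primary antibodies (1:1000, 2 h) and fluorescent secondaries (1 h) at room temperature. A representative blot from several repeats is shown.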

Chain of Signal transducer and activator of transcription 3 (P40763 whole entry): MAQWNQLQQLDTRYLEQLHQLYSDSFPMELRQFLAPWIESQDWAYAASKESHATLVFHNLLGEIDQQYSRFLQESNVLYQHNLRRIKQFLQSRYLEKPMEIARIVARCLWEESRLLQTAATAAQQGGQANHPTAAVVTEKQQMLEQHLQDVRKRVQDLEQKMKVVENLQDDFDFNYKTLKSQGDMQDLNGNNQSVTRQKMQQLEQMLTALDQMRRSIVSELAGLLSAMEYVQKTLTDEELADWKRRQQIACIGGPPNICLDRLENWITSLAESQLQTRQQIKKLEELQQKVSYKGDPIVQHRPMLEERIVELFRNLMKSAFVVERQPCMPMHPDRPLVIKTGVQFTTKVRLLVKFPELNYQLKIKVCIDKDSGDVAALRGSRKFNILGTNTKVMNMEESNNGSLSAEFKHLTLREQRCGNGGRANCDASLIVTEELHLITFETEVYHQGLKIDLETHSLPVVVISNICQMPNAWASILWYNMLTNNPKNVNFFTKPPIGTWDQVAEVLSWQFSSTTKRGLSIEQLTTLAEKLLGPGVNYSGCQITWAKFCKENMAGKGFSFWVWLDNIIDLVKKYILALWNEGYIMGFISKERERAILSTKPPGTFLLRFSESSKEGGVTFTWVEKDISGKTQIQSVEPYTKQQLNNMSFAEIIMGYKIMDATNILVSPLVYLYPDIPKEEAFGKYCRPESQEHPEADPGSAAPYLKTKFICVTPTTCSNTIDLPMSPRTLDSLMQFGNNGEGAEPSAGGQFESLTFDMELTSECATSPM

Row | Compound | EC50
1 | N#Cc1c(F)c(F)c(-n2cc(C(=O)NCc3ccc(F)cc3)c(=O)c3cc(F)c(F)c(F)c32)c(F)c1F [1-(4-Cyano-2,3,5,6-tetrafluorophenyl)-6,7,8-trifluoro-N-(4-fluorobenzyl)-4-oxo-1,4-dihydroquinoline-3-carboxamide] | 200 nM
2 | CCOC(=O)c1cn(-c2c(F)c(F)c(F)c(F)c2F)c2c(F)c(F)c(F)c(F)c2c1=O [Ethyl 5,6,7,8-tetrafluoro-4-oxo-1-(pentafluorophenyl)-1,4-dihydroquinoline-3-carboxylate] | 4600 nM
3 | CCOC(=O)c1cn(-c2c(F)c(F)c(C#N)c(F)c2F)c2c(F)c(F)c(F)cc2c1=O [Ethyl 1-(4-Cyano-2,3,5,6-tetrafluorophenyl)-6,7,8-trifluoro-4-oxo-1,4-dihydroquino-line-3-carboxylate] | 170 nM
4 | N#Cc1c(F)c(F)c(-n2cc(C(=O)OCc3ccccc3)c(=O)c3cc(F)c(F)c(F)c32)c(F)c1F [Benzyl 1-(4-Cyano-2,3,5,6-tetrafluorophenyl)-6,7,8-trifluoro-4-oxo-1,4-dihydroquinoline-3-carboxylate] | 130 nM
5 | O=C(O)c1cn(-c2c(F)c(F)c(F)c(F)c2F)c2c(F)c(F)c(F)c(F)c2c1=O [5,6,7,8-Tetrafluoro-4-oxo-1-(pentafluoro-phenyl)-1,4-dihydroquinoline-3-carboxylic acid] | 46000 nM
